Assay outcomes: PubChem BioAssay, several laboratories
Rows were chosen to be rich in hits. Some 1.3% of all compounds tested hit in one or more screens of this group.
CHT allo act = CHT positive allosteric modulators, primary screen, cell-based, membrane potential dye, choline EC20 | B-score at 10 µM | CHT-expressing cells; stronger effect = higher value; LV-AA mutant CHT in HEK293 cells | 310,000 compounds, 0.49% hits | High affinity choline transporter 1 (Homo sapiens), Q9GZV3;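 active means initial fluorescence not abnormally high and integrated response B-score, plate-corrected, over 3 SD above library mean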
proCasp7 act = procaspase-7 activators, primary screen, counter-screen for procaspase-3 activator project, biochemical, absorbance, HTS, human; Caspase-7 (Homo sapiens), P55210; recombinant procaspase-7, Ac-DEVD-pNA absorbance 405 nm; D23A/D198A/D206A triple mutant, cannot self-cleave; scale: DMSO 0, 5 µM enzyme 100; activation, % at 8.5 µM; 330,000 compounds, 0.093% hits;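 active means percent activation above the screen-wide mean plus 3 SD, cut at about 25% in these data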
Target sequence (P55210 whole entry D23A/D198A/D206A): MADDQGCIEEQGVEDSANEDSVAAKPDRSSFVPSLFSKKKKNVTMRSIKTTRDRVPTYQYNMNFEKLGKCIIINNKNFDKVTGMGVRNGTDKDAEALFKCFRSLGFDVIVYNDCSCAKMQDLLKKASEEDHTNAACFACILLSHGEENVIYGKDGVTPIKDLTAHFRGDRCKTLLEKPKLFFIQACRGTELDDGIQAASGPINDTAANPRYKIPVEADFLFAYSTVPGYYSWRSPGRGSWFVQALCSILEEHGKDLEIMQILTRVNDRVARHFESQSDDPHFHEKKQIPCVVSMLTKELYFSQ
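Material: Procaspase-7 triple mutant (PC-7 D3A) | Quantity: 2 µM procaspase-7 mutant as dispensed | Reagent: DEVD-pNA substrate | Times: 1 h preincubation, 2 h reaction | Technique: 405 nm absorbance of p-nitroaniline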
proCasp3 act = activators of human procaspase-3 D3A mutant, primary screen, biochemical, absorbance, PC-3 D3A mutant, single concentration | recombinant procaspase-3 D3A, Ac-DEVD-pNA absorbance 405 nm | activation, % at 8.5 µM | 330,000 compounds, 0.11% hits | AID 463141, 2010;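 active means activation above the mean of all tested compounds plus 3 SD, cut at about 21% in these data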
Target sequence (P42574 whole entry D9A/D28A/D175A): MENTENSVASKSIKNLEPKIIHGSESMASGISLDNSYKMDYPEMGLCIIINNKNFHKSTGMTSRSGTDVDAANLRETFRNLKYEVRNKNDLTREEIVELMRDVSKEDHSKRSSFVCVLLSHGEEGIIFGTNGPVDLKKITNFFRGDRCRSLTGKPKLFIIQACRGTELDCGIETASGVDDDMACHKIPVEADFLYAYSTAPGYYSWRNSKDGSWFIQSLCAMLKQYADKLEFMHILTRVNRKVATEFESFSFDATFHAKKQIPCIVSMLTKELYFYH
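Assay system: Procaspase-3 D3A mutant, all three cleavage aspartates alanine. Buffer or medium: Zinc-free HEPES saline buffer with Triton X-100. Times: 1 h compound preincubation, 2 h substrate hydrolysis at 25 °C. Measured by: 405 nm absorbance of p-nitroaniline, reads at 0 and 120 min. Read-out basis: percent activation relative to control range. Replicates: singlicate.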
CHT block = inhibitors of human choline transporter CHT; 310,000 compounds, 0.86% hits; High affinity choline transporter 1 (Homo sapiens), Q9GZV3; CHT-expressing cells, membrane potential dye, choline response; stronger effect = lower value; B-score at 10 µM; AID 488975, 2010;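 active means B-score over 3 SD under the library average, and starting fluorescence ratio not unusually high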;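 further: choline stimulus applied at its EC90 after an EC20 pre-addition; B-score computed on integrated fluorescence ratio after choline addition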
PC3 D3A act = procaspase-3 activators, counter-screen for dual procaspase-3/7 activator project, biochemical, absorbance, PC-3 D3A mutant, human | shares compounds with proCasp7 act | recombinant PC-3 D3A, Ac-DEVD-pNA absorbance 405 nm; aspartates 9, 28, 175 changed to alanine; 100% = enzyme control | activation, % at 8.5 µM | 290 tested, under 10 active | AID 493114, 2011;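 active means mean percent activation across triplicates above a set limit taken from the earlier primary procaspase-3 screen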
Procasp7 act = activation of procaspase-7 enzyme – biochemical, absorbance, human, dual procaspase-3/-7 activator project, confirmation | 290 tested, under 10 active | activation, % at 8.5 µM | AID 493115, 2011 | recombinant procaspase-7, Ac-DEVD-pNA absorbance 405 nm; D23A/D198A/D206A mutant that cannot self-cleave | shares compounds with proCasp7 act;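 active means mean activation above a set limit carried over from the earlier primary screen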
Hits are given with their value; 0 = inactive; - = no result shown.

SMILES	CHT allo act	proCasp7 act	proCasp3 act	CHT block	PC3 D3A act	Procasp7 act
NC(=O)c1cc2cc(Cl)ccc2o/c1=N/NC(=O)c1cccs1	0	0	0	0	-	-
CCN(c1ccccc1)S(=O)(=O)c1ccc(Cl)c(NC(=O)CN(C)C2CCN(C)CC2)c1	0	0	0	0	-	-
COc1ccc2c(c1)CCCN2C(N)=O	0	0	0	0	-	-
O=C(CC1CCCCC1)Nc1ncn[nH]1	0	0	0	0	-	-
COc1ccc(-c2c(-c3ccc(C#N)cc3)oc(=O)c3cc(OC)c(OC)cc23)cc1	-	26.3	0	-	0	0
COc1ccc(C(=O)N/N=C/c2ccc3cccc(OCc4ccccc4)c3n2)cc1	0	30.1	0	0	0	0
CCCC[n+]1c2ccccc2cc2ccccc21	0	0	0	0	-	-
COc1ccc(NC(=O)CCN2CCN(c3ccccc3F)CC2)c(OC)c1	0	0	0	0	-	-
CCN1CCN(C2=C(NS(=O)(=O)c3ccc(NC(C)=O)cc3)C(=O)c3ccccc3C2=O)CC1	0	0	0	0	-	-
Cc1cc(/C=N\NC(=O)CC(=O)NC2CCCCC2)c(C)n1-c1ccc(Cl)c(Cl)c1	0	0	0	0	-	-
CCc1cc(C(=O)NCC(c2ccco2)N2CCCCC2)sc1C (stereo unspecified)	-	0	0	-	-	-
CCc1ccc(C2=NN(c3ccc(S(N)(=O)=O)cc3)C(c3ccc(F)cc3)C2)cc1 (stereo unspecified)	0	26.9	59.2	0	0	0
COc1ccccc1N1C(=O)C2C(C(=O)c3ccccc3)=NN(c3ccccc3)C2C1=O (stereo unspecified)	0	33.0	0	0	25.9	0
CCn1c(=NC(=O)C2COc3ccccc3O2)sc2c(OC)ccc(OC)c21 (stereo unspecified)	0	35.7	0	0	0	0
COc1cc(Cn2c(N)c(C#N)c3nc4ccccc4nc32)cc(OC)c1	0	84.9	91.3	0	0	0
Cc1c(C(=O)N/N=C/c2ccc(N(C)C)cc2)[nH]c2ccc(Cl)cc12	0	35.5	0	0	0	0
COC(=O)c1ccc(NC(c2ccc(Cl)cc2)P(=O)(OC)OC)cc1 (stereo unspecified)	0	0	0	0	-	-
COc1ccc(C2CC(c3ccc(C(F)(F)F)cc3)=NN2c2ccc(S(N)(=O)=O)cc2)cc1 (stereo unspecified)	-	28.2	22.5	-	0	0
CCOC(=O)c1sc(NC(=O)CCN2C(=O)c3ccccc3C2=O)c(C(=O)OCC)c1C	0	0	0	0	-	-
CCn1c(/C=C/N(C(C)=O)c2ccccc2)[n+](CCCS(=O)(=O)[O-])c2cc(Cl)c(Cl)cc21	0	0	0	0	-	-
COc1cc(/C=C2\C(=O)ON=C2c2ccccc2)cc(Cl)c1O	0	0	0	0	-	-
COc1ccc2c(c1OC)C(=O)OC2CC(=O)c1ccc(N(C)C)cc1 (stereo unspecified)	0	41.3	44.1	0	40.9	29.7
CCCCCCc1cc2cc(S(=O)(=O)c3ccc(C)cc3)c(=O)oc2cc1O	0	31.1	85.6	0	0	0
CCOC(=O)c1ccc(S(=O)(=O)Nc2cc(S(=O)(=O)Nc3ccc(OC)cc3)ccc2O)cc1	-	0	0	-	-	-
COc1cccc(C(=O)Nc2cc(C)nn2-c2ccccc2)c1OC	0	0	0	0	-	-
SMILES	CHT allo act	proCasp7 act	proCasp3 act	CHT block	PC3 D3A act	Procasp7 act
Nc1ccc(-n2c(N)c(C(=O)NCc3ccc4c(c3)OCO4)c3nc4ccccc4nc32)cc1	0	44.3	0	0	0	0
O=C(Nc1sc2c(c1C(=O)NCC1CCCO1)CCCC2)c1cccs1 (stereo unspecified)	0	36.7	0	0	0	0
Cc1cccc(/C=N/NC(=O)c2ccc(NC(=O)c3ccccc3C)cc2)n1	0	34.3	0	0	0	0
COc1cc(OC)c2c(-c3ccccc3)cc(=O)oc2c1C(CCN1CCCC(C)C1)c1ccc2c(c1)OCO2 (stereo unspecified)	0	0	0	0	-	-
COc1ccc(-n2c(N)c(C(=O)NCc3ccco3)c3nc4ccccc4nc32)cc1	0	44.2	0	0	0	0
COc1ccc(C2CC(c3ccccc3F)=NN2c2ccc(S(N)(=O)=O)cc2)cc1 (stereo unspecified)	-	35.5	34.2	-	0	0
Cc1ccc(C)c(Cn2c3ccccc3c3cnn(CC(=O)NCCN4CCOCC4)c(=O)c32)c1	0	0	0	0	-	-
COc1ccc(-n2c(N)c(C(=O)NCc3ccco3)c3nc4ccccc4nc32)cc1OC	0	32.0	0	0	0	0
NS(=O)(=O)c1ccc(N2N=C(c3ccccc3)CC2c2ccccc2Cl)cc1 (stereo unspecified)	-	79.5	46.8	-	0	0
CCn1ncc(Cl)c1C(=O)NC(C)c1ccccc1 (stereo unspecified)	0	0	0	0	-	-
COc1ccc(-c2cc(C(=O)OC3CCOC3=O)c3ccccc3n2)cc1 (stereo unspecified)	0	27.7	25.8	0	0	0
COc1ccc(CCN(C)C(=O)c2cc(=O)c3ccccc3o2)cc1OC	0	0	0	0	-	-
CC(=O)c1cccc(CN2CCC(C(=O)Nc3ccc(-c4cccc(C)c4)cc3)CC2)c1	0	0	0	0	-	-
CSc1cccc(NC(=O)CCCn2c(=O)c3cccn3c3cccnc32)c1	0	0	0	0	-	-
O=C(Nc1ccccc1)c1c2c(nc3ccccc13)CCCC2	0	0	0	0	-	-
CCN(Cc1ccccc1)c1ccc(/C=N/NC(=S)NC(C)C)cc1	0	30.4	23.4	0	0	0
COc1ccccc1OCCn1cc(/C=C(\C#N)C(=O)NCc2ccco2)c2ccccc21	0	49.7	0	0	0	0
CCCn1nc(NS(=O)(=O)c2cccc3nonc23)c2cc3cc(C)ccc3nc21	0	0	0	0	-	-
COc1ccc(OC)c(/C=C/C(=O)N2CCN(S(=O)(=O)c3ccc(C)cc3C)CC2)c1	-	31.7	0	-	0	0
